Experimental data from publication PMC3594138 (Bioorganic & medicinal chemistry letters, 2013).
Where two headings read alike, the source gives them in different places.

Assays:
isolated rat heart = details: uptake-2 blocked pharmacologically; cited from earlier work
[1] = rats, t = 30 min, n = 5, mean ± SD; cited from earlier work
[2] = Biodistribution studies in rats; assay type: in vivo, rat; details: t = 30 min after intravenous injection, n = 5, mean ± SD
Procedure, shortened: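 Rats received the fluorine-18 labelled test compound by intravenous injection. Tissue radioactivity was determined 30 min later and expressed as % injected dose/g, with n = 5 each.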

[3] = MicroPET imaging study in rhesus macaque; assay type: in vivo, rhesus macaque monkey; details: PET

| Compound | Major Clearance T1/2 (isolated rat heart) | Neuronal uptake rate Kup (isolated rat heart) | Tissue concentration, adrenal medulla [1] | Tissue concentration, blood [1] | Tissue concentration, liver [1] | Tissue concentration, lung [1] | Tissue concentration, spleen [1] | other results |
| --- | --- | --- | --- | --- | --- | --- | --- | --- |
| N=[11C](N)NCCc1ccc(F)c(O)c1 [[^11C]4F-MHPG, [^11C]4-fluoro-m-hydroxyphenethylguanidine] | > 73 h | 0.72 ml/min/g wet | 0.56 ± 0.21 % injected dose/g | 0.08 ± 0.01 % injected dose/g | 1.22 ± 0.18 % injected dose/g | 0.56 ± 0.15 % injected dose/g | 0.52 ± 0.10 % injected dose/g | Tissue concentration, left ventricle [1]: 1.77 ± 0.27 % injected dose/g |
| N=C(N)NCCc1ccc([18F])c(O)c1 [[^18F]4F-MHPG, [^18F]4-fluoro-m-hydroxyphenethylguanidine] | – | – | – | – | – | – | – | Tissue concentration, adrenal medulla [2]: 0.54 ± 0.08 % injected dose/g; Tissue concentration, blood [2]: 0.07 ± 0.01 % injected dose/g; Tissue concentration, left ventricle [2]: 1.45 ± 0.13 % injected dose/g; Tissue concentration, liver [2]: 1.14 ± 0.16 % injected dose/g; Tissue concentration, lung [2]: 0.43 ± 0.08 % injected dose/g; Tissue concentration, spleen [2]: 0.56 ± 0.10 % injected dose/g; Retention of the tracer in the lungs [3]: essentially no retention; Uptake in the liver relative to cardiac uptake [3]: a little lower than the cardiac uptake; Activity in the vertebrae of the spine (in vivo defluorination) ([3]; sagittal images): little or no activity |
| N=C(N)NCc1ccc([18F])cc1 [[^18F]PFBG, p-[^18F]fluorobenzylguanidine] | 0.53 ± 0.06 h | – | – | – | – | – | – | – |
| N=C(N)NCc1cccc([123I])c1 [[^123I]MIBG, [^123I]-m-iodobenzylguanidine] | 3.5 ± 1.8 h | – | – | – | – | – | – | – |
| NC(N)=NCc1cccc([125I])c1 [[^125I]MIBG] | – | – | 1.53 ± 0.08 % injected dose/g | 0.10 ± 0.01 % injected dose/g | 1.19 ± 0.06 % injected dose/g | 2.31 ± 0.19 % injected dose/g | 0.85 ± 0.06 % injected dose/g | – |
| [^11C]-(−)-m-hydroxyephedrine [[^11C]HED] | – | 2.7 ± 0.4 ml/min/g wet | – | – | – | – | – | – |
